Measurements published in ChEMBL document CHEMBL1817563, “Novel aminopeptidase N (APN/CD13) inhibitors derived from chloramphenicol amine” (Bioorg Med Chem, 2011).

How the values were obtained:
Aminopeptidase N [1] = biological target: T1, Aminopeptidase N (Sus scrofa, UniProt P15145); assay: Inhibition of pig kidney microsomal APN assessed as hydrolysis of L-Leu-p-nitroanilide after 1 hr by spectrophotometry
T1 sequence (P15145 whole entry): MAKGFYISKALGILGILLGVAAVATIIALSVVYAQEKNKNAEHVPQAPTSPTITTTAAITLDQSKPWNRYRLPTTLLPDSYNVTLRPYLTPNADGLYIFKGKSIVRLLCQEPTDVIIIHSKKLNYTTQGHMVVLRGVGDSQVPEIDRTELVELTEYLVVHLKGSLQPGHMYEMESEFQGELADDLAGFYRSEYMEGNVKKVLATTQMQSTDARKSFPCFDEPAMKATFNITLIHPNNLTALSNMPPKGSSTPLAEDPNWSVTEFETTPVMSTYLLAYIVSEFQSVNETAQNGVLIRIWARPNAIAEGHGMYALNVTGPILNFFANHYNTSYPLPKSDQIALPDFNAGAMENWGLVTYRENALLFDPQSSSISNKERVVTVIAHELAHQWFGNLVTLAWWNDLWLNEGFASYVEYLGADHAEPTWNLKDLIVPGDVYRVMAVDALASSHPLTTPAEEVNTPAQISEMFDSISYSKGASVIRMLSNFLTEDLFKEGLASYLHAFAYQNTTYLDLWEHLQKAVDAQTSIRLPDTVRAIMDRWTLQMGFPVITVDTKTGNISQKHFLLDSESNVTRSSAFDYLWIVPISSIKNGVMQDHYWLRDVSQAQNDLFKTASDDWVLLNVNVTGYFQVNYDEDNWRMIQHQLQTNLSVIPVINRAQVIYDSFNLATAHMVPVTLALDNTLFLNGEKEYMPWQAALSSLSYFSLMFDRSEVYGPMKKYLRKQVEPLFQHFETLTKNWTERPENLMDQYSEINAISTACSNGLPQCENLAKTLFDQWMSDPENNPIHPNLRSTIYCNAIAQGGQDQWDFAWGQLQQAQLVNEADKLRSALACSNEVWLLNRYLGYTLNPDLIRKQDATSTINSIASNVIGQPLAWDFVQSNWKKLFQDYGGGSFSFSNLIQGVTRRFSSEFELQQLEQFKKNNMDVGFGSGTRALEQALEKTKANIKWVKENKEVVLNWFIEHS
Procedure, shortened: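 Porcine kidney microsomal aminopeptidase in 50 mM PBS, pH 7.2, with L-Leu-p-nitroanilide as substrate. Incubated with a range of inhibitor concentrations at 37 °C. Triplicate experiments, reported as mean ± standard deviation.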

[2] = biological target: 72 kDa type IV collagenase (Homo sapiens, UniProt P08253); assay: Inhibition of human MMP-2 after 30 mins by spectrophotometry
Procedure, shortened: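 MMP-2 was incubated with synthetic substrate and inhibitor in 50 mM sodium borate, pH 8.5, for 30 min at 37 °C. TNBS (0.03%, m/v) was then added for 20 min at room temperature. Absorbance was read at 450 nm. IC50 is the mean ± standard deviation of triplicate experiments.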

[3] = Selectivity ratio of IC50 for MMP-2 to IC50 for pig kidney microsomal APN
Aminopeptidase N [4] = biological target: Aminopeptidase N (Homo sapiens, UniProt P15144); assay: Inhibition of APN in human HL60 cells assessed as hydrolysis of L-Leu-p-nitroanilide by spectrophotometry; type: cell-based, HL-60
Procedure, shortened: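 Intact HL-60 cells suspended in PBS (1×10^5/well) served as the enzyme source, with L-Leu-p-nitroanilide as substrate. Cells were incubated at 37 °C with a range of inhibitor concentrations. Values are means of three independent experiments.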

HL-60 = assay: Antiproliferative activity against human HL60 cells expressing high levels of APN after 48 hrs by MTT assay; type: functional, cell-based; settings: HL-60, 48 h
Procedure, shortened: (§1)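 Cells kept in RPMI1640 plus 10% FBS at 37 °C, 5% CO2. Seeded 1×10^4/well and grown 4 h before inhibitors were added over a range of concentrations. After 48 h exposure, MTT (0.5 mg/mL) was added and the formazan dissolved in DMSO. Read-out was OD at 570 nm.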

MDA-MB-231 = assay: Antiproliferative activity against human MDA-MB-231 cells expressing low levels of APN after 48 hrs by MTT assay; type: functional, cell-based; settings: MDA-MB-231, 48 h; procedure, shortened: as §1

Sequence of 72 kDa type IV collagenase (P08253 whole entry): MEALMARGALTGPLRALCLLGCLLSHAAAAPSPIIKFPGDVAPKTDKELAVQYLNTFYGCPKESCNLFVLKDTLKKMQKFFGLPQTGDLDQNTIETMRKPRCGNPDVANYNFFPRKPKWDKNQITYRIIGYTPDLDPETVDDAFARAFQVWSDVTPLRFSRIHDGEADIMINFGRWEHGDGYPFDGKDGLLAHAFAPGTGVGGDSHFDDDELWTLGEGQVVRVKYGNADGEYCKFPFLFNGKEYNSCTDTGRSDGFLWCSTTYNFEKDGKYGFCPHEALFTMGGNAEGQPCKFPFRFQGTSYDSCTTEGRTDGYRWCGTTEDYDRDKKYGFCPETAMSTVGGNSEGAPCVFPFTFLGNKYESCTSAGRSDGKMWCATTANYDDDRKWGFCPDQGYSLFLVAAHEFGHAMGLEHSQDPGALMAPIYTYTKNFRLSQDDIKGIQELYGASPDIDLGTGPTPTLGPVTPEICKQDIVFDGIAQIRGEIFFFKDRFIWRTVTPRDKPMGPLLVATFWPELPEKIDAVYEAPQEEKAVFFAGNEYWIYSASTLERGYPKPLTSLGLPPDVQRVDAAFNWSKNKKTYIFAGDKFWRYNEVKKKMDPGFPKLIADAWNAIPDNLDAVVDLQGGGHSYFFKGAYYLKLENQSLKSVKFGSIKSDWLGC
Sequence of Aminopeptidase N (Homo sapiens, UniProt P15144) (P15144 whole entry): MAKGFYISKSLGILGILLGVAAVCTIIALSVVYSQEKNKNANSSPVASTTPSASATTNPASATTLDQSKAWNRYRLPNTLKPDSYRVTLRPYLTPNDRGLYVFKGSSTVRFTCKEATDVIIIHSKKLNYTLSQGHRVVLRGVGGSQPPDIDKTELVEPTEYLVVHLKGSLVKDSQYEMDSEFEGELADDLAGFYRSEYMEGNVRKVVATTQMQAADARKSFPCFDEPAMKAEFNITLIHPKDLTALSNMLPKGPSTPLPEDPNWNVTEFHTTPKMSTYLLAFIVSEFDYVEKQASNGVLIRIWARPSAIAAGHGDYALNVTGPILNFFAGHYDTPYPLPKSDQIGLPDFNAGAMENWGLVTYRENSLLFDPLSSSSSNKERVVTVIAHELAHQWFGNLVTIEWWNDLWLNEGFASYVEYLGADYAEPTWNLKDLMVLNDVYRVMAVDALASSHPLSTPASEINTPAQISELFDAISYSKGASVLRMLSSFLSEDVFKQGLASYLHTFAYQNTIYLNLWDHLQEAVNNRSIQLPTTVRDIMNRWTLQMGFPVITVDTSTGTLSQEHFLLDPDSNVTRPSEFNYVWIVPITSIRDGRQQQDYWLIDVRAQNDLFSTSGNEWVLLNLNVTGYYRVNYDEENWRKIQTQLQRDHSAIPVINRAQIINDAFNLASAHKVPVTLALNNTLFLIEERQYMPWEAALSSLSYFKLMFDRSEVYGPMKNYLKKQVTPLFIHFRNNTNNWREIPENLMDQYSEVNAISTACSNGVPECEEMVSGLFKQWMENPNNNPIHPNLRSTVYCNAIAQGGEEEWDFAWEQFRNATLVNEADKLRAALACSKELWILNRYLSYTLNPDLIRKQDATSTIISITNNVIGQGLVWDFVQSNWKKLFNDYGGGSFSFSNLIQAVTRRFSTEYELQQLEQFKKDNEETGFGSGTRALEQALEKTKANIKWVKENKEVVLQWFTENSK

| IC50 (Aminopeptidase N [1]) [µM] | IC50 [2] [µM] | Ratio IC50 [3] | IC50 (Aminopeptidase N [4]) [µM] | IC50 (HL-60) [µM] | IC50 (MDA-MB-231) [µM] | Structure (SMILES) |
| --- | --- | --- | --- | --- | --- | --- |
| > 1000 | 107 | < 0.1 |  |  |  | N[C@H](Cc1ccccc1)C(=O)N[C@H](Cc1ccccc1)C(=O)NC[C@H](N)[C@@H](O)c1ccc(I)cc1 |
| 164 | 100 |  |  |  |  | NC[C@H](O)C(=O)NC[C@H](N)[C@@H](O)c1ccc([N+](=O)[O-])cc1 |
| 39.2 | 61.3 | 1.6 |  |  |  | N[C@@H](Cc1ccc(O)cc1)C(=O)NC[C@H](N)[C@@H](O)c1ccc([N+](=O)[O-])cc1 |
| 441 | > 1000 | > 2.3 |  |  |  | N[C@@H](CNC(=O)[C@@H]1Cc2ccc(O)cc2CN1)[C@@H](O)c1ccc([N+](=O)[O-])cc1 |
| 74.7 | 106 | 1.4 |  |  |  | CC(C)C[C@H](NC(=O)[C@H](N)Cc1ccccc1)C(=O)NC[C@H](N)[C@@H](O)c1ccc([N+](=O)[O-])cc1 |
| 105 | 52.7 | 0.5 |  |  |  | CC(C)C[C@H](NC(=O)[C@H](N)Cc1ccccc1)C(=O)NC[C@H](N)[C@@H](O)c1ccc(I)cc1 |
| 114 | 111 | 1 |  |  |  | Nc1ccc([C@H](O)[C@@H](N)CNC(=O)[C@@H](N)Cc2ccc(O)cc2)cc1 |
| 12.4 | 152 | 12.7 | 248 | 2320 | 4220 | N[C@@H](CS)C(=O)NC[C@H](N)[C@@H](O)c1ccc([N+](=O)[O-])cc1 |
| 894 | > 1000 | > 1.1 |  |  |  | NC[C@H](N)[C@@H](O)c1ccc([N+](=O)[O-])cc1 |
| 11.3 | 86.6 | 7.7 |  |  |  | CC(C)C[C@H](N)C(=O)N[C@H](Cc1ccccc1)C(=O)NC[C@H](N)[C@@H](O)c1ccc(I)cc1 |
| 80.6 | 143 | 1.8 |  |  |  | CC(C)C[C@H](N)C(=O)NC[C@H](N)[C@@H](O)c1ccc([N+](=O)[O-])cc1 |
| 134 | 44.1 | 0.3 |  |  |  | N[C@H](Cc1ccccc1)C(=O)N[C@H](Cc1ccccc1)C(=O)NC[C@H](N)[C@@H](O)c1ccc([N+](=O)[O-])cc1 |
| 21.6 | 110 | 5 |  |  |  | N[C@H](Cc1ccccc1)C(=O)N[C@@H](CO)C(=O)NC[C@H](N)[C@@H](O)c1ccc([N+](=O)[O-])cc1 |
| 6.1 | 134 | 22.3 | 39.4 | 1340 | 3650 | CC(C)C[C@H](N)C(=O)N[C@H](Cc1ccccc1)C(=O)NC[C@H](N)[C@@H](O)c1ccc(N)cc1 |
| 19.6 | 83.9 | 4.2 |  |  |  | CC(C)C[C@H](NC(=O)[C@@H](O)CN)C(=O)NC[C@H](N)[C@@H](O)c1ccc([N+](=O)[O-])cc1 |
| 31.6 | 94 | 3 |  |  |  | CC(C)C[C@H](NC(=O)[C@H](N)Cc1ccccc1)C(=O)NC[C@H](N)[C@@H](O)c1ccc(N)cc1 |
| 63.2 | 119 | 1.9 |  |  |  | CC(C)C[C@H](N)C(=O)NC[C@H](N)[C@@H](O)c1ccc(N)cc1 |
| 423 | 331 | 0.8 |  |  |  | N[C@@H](CO)C(=O)NC[C@H](N)[C@@H](O)c1ccc([N+](=O)[O-])cc1 |
| 136 | 157 | 1.2 |  |  |  | NCCCC[C@H](N)C(=O)NC[C@H](N)[C@@H](O)c1ccc(N)cc1 |
| 141 | 149 | 1.1 |  |  |  | Nc1ccc([C@H](O)[C@@H](N)CNC(=O)[C@H](N)Cc2ccccc2)cc1 |
|  | 120 |  |  |  | 5080 | CC(C)C[C@H](NC(=O)[C@@H](O)[C@H](N)Cc1ccccc1)C(=O)O [UBENIMEX] |
| 21.6 | 42.2 | 2 |  |  |  | N[C@@H](Cc1ccc(O)cc1)C(=O)NC[C@H](N)[C@@H](O)c1ccc(I)cc1 |
| 42.2 | 67.4 | 1.6 |  |  |  | N[C@H](Cc1ccccc1)C(=O)NC[C@H](N)[C@@H](O)c1ccc([N+](=O)[O-])cc1 |
| 30.6 | 120 | 3.9 |  |  |  | CC(C)C[C@H](N)C(=O)NC[C@H](N)[C@@H](O)c1ccc(I)cc1 |
| 30.6 | 40.4 | 1.3 |  |  |  | Nc1ccc([C@H](O)[C@@H](N)CNC(=O)[C@@H](Cc2ccccc2)NC(=O)[C@H](N)Cc2ccccc2)cc1 |
| 17.6 | 109 | 6.1 | 616 | 3150 | 7320 | N[C@H](Cc1ccccc1)C(=O)NC[C@H](O)C(=O)NC[C@H](N)[C@@H](O)c1ccc([N+](=O)[O-])cc1 |
| 9.4 | 173 | 19.2 | 290 | 2150 | 1320 | CC(C)C[C@H](N)C(=O)N[C@H](Cc1ccccc1)C(=O)NC[C@H](N)[C@@H](O)c1ccc([N+](=O)[O-])cc1 |
| 6.5 | 40.6 | 6.3 | 66.3 | 2040 | 4130 | NC[C@H](O)C(=O)N[C@H](Cc1ccccc1)C(=O)NC[C@H](N)[C@@H](O)c1ccc([N+](=O)[O-])cc1 |
| 50.1 | 84.3 | 1.7 |  |  |  | NCCCC[C@H](N)C(=O)NC[C@H](N)[C@@H](O)c1ccc([N+](=O)[O-])cc1 |
